Assay outcomes as filed in PubChem BioAssay.
SENP1 FRET inh: SENP1 (human) catalytic domain inhibition. recombinant SENP1 catalytic domain, CyPet-SUMO1-YPet FRET cleavage. inhibition, % at 10 µM. 360,000 tested, 0.21% active. AID 624204;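 active = inhibition at least 30% at 10 µM, raw YFP signal under a set limit, fluorescence ratio 0.5 to 1.5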
Target sequence (Q9P0U3 419-644 limits assumed): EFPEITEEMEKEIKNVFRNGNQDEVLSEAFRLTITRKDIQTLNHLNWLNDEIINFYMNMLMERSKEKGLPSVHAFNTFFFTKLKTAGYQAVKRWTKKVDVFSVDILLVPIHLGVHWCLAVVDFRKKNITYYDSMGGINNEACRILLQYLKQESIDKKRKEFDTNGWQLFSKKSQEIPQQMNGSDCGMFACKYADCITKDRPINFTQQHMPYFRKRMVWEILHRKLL
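Material – human SENP1 catalytic domain · Input – SENP1 enzyme, 20 pM final · Compound dosing – single concentration of 10 µM compound, 0.5% DMSO final · Timing – enzyme reaction for 50 min at room temperature, dark · Measured by – FRET fluorescence in CFP and YFP emission channels · Control set – no-enzyme wells low, DMSO-plus-enzyme wells high control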
NR3A LBD binder: NR3A (human) ligand-binding domain modulation; NR3A LBD differential scanning fluorimetry, Tm shift; 0% = protein alone, 100% = glycine-bound protein; Tm shift relative to glycine control, % at 25 µM; 340,000 tested, 2.5% active;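 active = melting temperature shift of at least 10% of the positive control shift, at one fixed dose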
NadD block: inhibitors of Staphylococcus aureus NadD; purified NadD enzyme, colorimetric absorbance read-out; inhibition, % at 20 µM; 360,000 tested, 0.78% active; AID 602399; in the data active = inhibition above about 26%
UCH37 inh: human UCH37 deubiquitinating enzyme inhibition. purified proteasome/UCH37, Ub-AMC cleavage fluorescence. Q9Y5K5. inhibition, % (no concentration beside the values). 330,000 tested, 0.33% active;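 active = mean inhibition over replicate wells above about 20%, limit read from the data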
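system = Proteasome-associated human UCH37 deubiquitinase | amount = 0.15 nM proteasome as dispensed | medium = pH 7.4 Tris-HCl (50 mM) with ovalbumin, ATP-MgCl2, DTT | incubation = 30 min preincubation with enzyme, 25 min cleavage at room temperature | detection = AMC fluorescence 355/460 nm | read-out basis = percent inhibition | controls = no-proteasome and no-compound wells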
ATG4B inh: inhibitors of human ATG4B cysteine protease; Q9Y4P1; ATG4B cleavage of LC3-PLA2, NBD-HPC fluorescence, 1 h; inhibition, % at 8.33 µM; 340,000 tested, 0.51% active; in the data active = inhibition above about 40%
Target sequence (Q9Y4P1 whole entry, looked up): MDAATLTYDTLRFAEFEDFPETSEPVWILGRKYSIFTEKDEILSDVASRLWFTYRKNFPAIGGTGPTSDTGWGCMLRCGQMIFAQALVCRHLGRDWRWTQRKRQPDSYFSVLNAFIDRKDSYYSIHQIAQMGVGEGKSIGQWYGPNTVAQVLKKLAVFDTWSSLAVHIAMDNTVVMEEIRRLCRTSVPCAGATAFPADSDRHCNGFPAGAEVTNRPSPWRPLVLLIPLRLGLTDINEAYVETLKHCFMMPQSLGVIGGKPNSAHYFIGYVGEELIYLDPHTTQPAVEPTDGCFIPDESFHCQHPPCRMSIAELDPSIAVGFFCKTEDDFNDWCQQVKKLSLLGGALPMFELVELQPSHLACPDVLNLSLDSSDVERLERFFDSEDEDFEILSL
A number is an active result; n = inactive; x = no result given. Rows were chosen to be rich in hits. Some 3.6% of all compounds tested hit in one or more screens of this group.

SMILES	SENP1 FRET inh	NR3A LBD binder	NadD block	UCH37 inh	ATG4B inh
COc1ccccc1C(=O)NCC(=O)N1CCN(S(=O)(=O)c2ccc3c(c2)OCCO3)CC1	n	13	n	n	n
CCOc1ccc2nc(NC(=O)NC3CCCCC3)sc2c1	n	18	n	x	n
O=C(NN=C1CCc2ccccc21)c1ccccc1Cl	x	x	x	n	x
CCOC(=O)CC(C)=NNC(=O)C1CC1(c1ccccc1)c1ccccc1 (stereo not given)	x	x	x	n	x
COc1cc(NS(=O)(=O)c2ccc(Nc3nc(-c4ccccc4)cs3)cc2)nc(OC)n1	n	26.7	n	n	n
O=C(c1ccc(Cl)c([N+](=O)[O-])c1)N(c1ccccn1)c1ccccn1	n	15	n	n	n
Cc1cc(C(F)(F)F)c(C#N)c(SCC(=O)Nc2nc3ccccc3s2)n1	n	12	n	n	n
O=C(CC1C=Cc2ccccc2N1C(=O)c1ccccc1)c1ccccc1 (stereo not given)	n	10	n	x	n
Cc1ccc(C(=O)O/N=C\c2ccc(N3CCCCC3)c([N+](=O)[O-])c2)cc1	n	n	n	x	n
CCOC(=O)C1=C(C)N=c2sc(=Cc3ccc(OCC(=O)O)cc3)c(=O)n2C1c1ccccc1OC (stereo not given)	x	x	x	n	x
CC(C)Oc1ccc(C(=O)N/N=C/c2ccc(-c3ccc(S(=O)(=O)Nc4ncccn4)cc3)o2)cc1	n	n	35.1	x	n
Cc1cc(Nc2ccc(Cl)cc2)n(-c2ccccc2)n1	n	n	n	n	n
O=c1c2ccccc2oc2c1ccc1ccccc12	n	18.1	n	n	n
Cc1cccc(N=C2NC(=O)/C(=C/c3cccn3C)S2)c1C	n	n	n	n	n
Cc1cc(C)cc(OCC(=O)Nc2ccc(CN3CCCCC3)cc2)c1	n	n	n	n	n
COc1cccc(NC(=O)c2ccc(NS(=O)(=O)c3cccs3)cc2)c1	n	n	n	n	n
COc1cc(Cl)c(CNC[C@H]2O[C@@H](n3cnc(C(N)=O)n3)[C@H](O)[C@@H]2O)c(Cl)c1O	n	n	n	x	n
O=C1C(NS(=O)(=O)c2ccccc2)=C(N2CCN(c3ccc(F)cc3)CC2)C(=O)c2ccccc21	n	n	n	n	n
CC(=O)c1sc(Nc2nc3cc4c(cc3s2)OCO4)nc1C	n	n	n	n	n
CS(=O)(=O)c1cccc(-c2nnc(NC(=O)c3ccc4ncsc4c3)o2)c1	n	n	n	n	n
COc1ccc(NC(=O)Nc2nc3c(s2)CCCC3)cc1	n	22	n	n	n
O=S(=O)(c1ccc(F)cc1)N1CCN(C(=S)NCC2CCCO2)CC1 (stereo not given)	n	n	n	n	n
CC(C)C[C@H](NC(=O)OC(C)(C)C)C(=O)N/N=C/c1ccc2nccnc2c1	n	n	n	x	n
CCN(CC)S(=O)(=O)c1ccc(N/N=C/c2ccc(O)cc2O)nc1	n	24	n	x	n
COc1ccc(CN2CCN(c3ccc(F)cc3)CC2)c(OC)c1OC	n	n	n	n	n
SMILES	SENP1 FRET inh	NR3A LBD binder	NadD block	UCH37 inh	ATG4B inh
Cc1cc2nc(-c3nnnn3Cc3ccccc3)c(=O)[nH]c2cc1C	n	x	n	x	x
O=C(COc1ccc2ccccc2c1)Nc1cccc(C(=O)Nc2ccccc2C(=O)O)c1	n	12.1	n	n	n
COc1ccc(NC(=O)c2ccc(NC(=O)CN3CCN(c4ccc(O)cc4)CC3)cc2)cc1	n	17.2	n	x	n
COc1ccccc1C=NNC1=NCCCCC1	x	x	x	n	x
O=C(NCc1cccs1)c1cccc(Nc2nc3ccc(Br)cc3[nH]2)c1	n	11	n	n	n
COc1ccc2nc3oc(C(=O)Nc4ccc(OC)c(OC)c4)cc3cc2c1	n	17	n	n	n
Cc1ccc(S(=O)(=O)NCCC(=O)Nc2ccc(Cl)c(Cl)c2)cc1C	n	12.6	n	n	n
NC(=S)n1[nH]c(-c2ccc([N+](=O)[O-])cc2)c(N=Nc2ccc(Cl)cc2)c1=O	n	28	68	n	n
CCC(CC)NC(=O)CON=Cc1ccc(Cl)cc1Cl	x	x	x	n	x
O=C(N/N=C/c1cn(-c2cccs2)nc1-c1ccccc1)c1ccccc1Cl	n	14	n	x	n
COc1ccc(C2CC(c3cc(Br)ccc3F)n3nnnc3N2)cc1 (stereo not given)	n	n	n	n	n
CC(C)COc1ccc(CNC(=S)Nc2ccccc2)cc1Cl	n	15	n	n	n
Cc1cnc(NC(=O)c2sc3ccccc3c2Cl)s1	n	19.5	n	n	n
Cc1ccsc1C=NNC(=O)Cn1nnc2ccccc21	x	x	x	n	x
CC(=NO)C(=O)C(CN1CCCCC1)CN1CCCCC1	x	x	x	n	x
Cc1ccc(N=C2NC(=O)/C(=C/c3cccs3)S2)cc1C	36	n	n	n	n
COC(=O)Cn1c(=NC(=O)c2nc3ccccc3s2)sc2cc(S(C)(=O)=O)ccc21	x	x	x	n	x
Cc1nc(NC(=O)c2csc3ccccc23)sc1C	n	28	n	n	n
CCOc1ccc(N2C(=O)CSC2=NNC(=O)COc2ccc3ccccc3c2)cc1	x	x	x	n	x
Cc1ccc(C(=O)c2coc3c2C(=O)C(=O)c2ccccc2-3)cc1	n	n	n	n	n
CON=CNC(=O)c1ccc([N+](=O)[O-])c(CS(=O)(=O)c2ccc(Cl)cc2)c1	x	x	x	n	x
CC(C)N1CCc2c(sc(NC(=O)c3ccc4ccccc4c3)c2C(N)=O)C1	n	n	n	n	n
COc1cc(NC(=S)N2CCC(C(N)=O)CC2)c(OC)cc1Cl	n	n	n	31	n
CCOc1cccc(-c2c(C(=O)NN=Cc3ccc(C)s3)nnn2-c2nonc2N)c1	x	x	x	n	x
CCOC(=O)NN=Cc1ccc(N(CC)CC)cc1O	x	x	x	n	x
SMILES	SENP1 FRET inh	NR3A LBD binder	NadD block	UCH37 inh	ATG4B inh
Cc1cc(NC(=O)c2cccc(COc3ccc(Br)cc3)c2)no1	n	n	n	n	n
CN(C)c1ccc(C=NN2C(=O)c3ccccc3C2=O)cc1	x	x	x	n	x
O=C(CSCC(=O)NN=Cc1ccccc1O)NN=Cc1ccccc1O	n	26	n	n	n
O=C1CCCC2=C1Sc1ccccc1N2	51.8	n	n	x	n
O=C(N/N=C/c1ccc[nH]1)c1cc2ccccc2cc1O	n	11	n	x	n
O=C(Nc1ccc(Cl)c(Cl)c1)C1CC(=O)N(c2ccc(Br)cc2)C1 (stereo not given)	n	28	n	n	n
Oc1ccccc1N=Nc1nc(-c2ccccc2)c(-c2ccccc2)[nH]1	48.1	n	34.9	x	n
COC(=O)c1ccc(-n2c(C)cc(C=Nn3cnnc3)c2C)cc1	x	x	x	n	x
Cc1cc(C)cc(NC(=O)c2cccc(NC(=O)c3ccco3)c2)c1	n	n	n	n	n
CCn1c(=S)sc2c(=O)n(CC(=O)Nc3ccc(Cl)cc3)c(C)nc21	n	15	n	n	n
Cc1ccc(NC(=S)N=Nc2c(O)n(C)c3ccc(S(=O)(=O)N4CCOCC4)cc23)cc1C	n	n	31.1	n	n
O=C1NC(c2cc(Cl)cc([N+](=O)[O-])c2O)Nc2ccccc21 (stereo not given)	n	13.9	n	n	n
COc1cccc(C=NNC(=O)c2ccc(N(C)S(=O)(=O)c3ccccc3)cc2)c1OC	x	x	x	n	x
Cc1ccc([N+](=O)[O-])cc1N=Nc1c(-c2ccc([N+](=O)[O-])cc2)[nH]n(C(N)=S)c1=O	n	30	53	n	n
COc1ccccc1/C=C/C=NN1CCN(Cc2cccc3ccccc23)CC1	x	x	x	n	x
COc1cc(OC)c(-c2c3cc(O)c(=O)cc-3oc3cc(O)c(O)cc23)cc1OC	88	n	n	n	n
C/C(C=NN1CCN(c2ccc(C)cc2)CC1)=C\c1ccccc1	x	x	x	n	x
